# Bioassay records deposited in PubChem by Sanford-Burnham Center for Chemical Genomics.
# This is a sample that favours compounds with a hit; in the whole collection about 2.5% have one here.
# SENP8 block-1: human SENP8 protease inhibitors, primary screen, biochemical, fluorescence, Nedd8 protein substrate, uHTS. Sentrin-specific protease 8 (Homo sapiens), Q96LD8. recombinant SENP8. inhibition, % at 20 µM. 360,000 tested, 0.64% active. AID 602440, 2012; in the data active means inhibition mostly above about 40%, no sharp cut-off; inactive means mostly below about 27%
# SENP7 block: SENP7 protease inhibitors, primary screen, biochemical, luminescence, uHTS; inhibition, % at 5 µM; 330,000 tested, 1.5% active; recombinant SENP7, Z-RLRGG-aminoluciferin luminescence, 40 min;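 active means inhibition above about 50% at the single test dose, limit read from the data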;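 further: plate controls were DMSO with enzyme for no effect and no enzyme buffer wells for full effect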
# SENP1 FRET inh: human SENP1 catalytic domain inhibitors, primary screen, biochemical, FRET, uHTS; Sentrin-specific protease 1 (Homo sapiens), Q9P0U3; recombinant SENP1 catalytic domain, CyPet-SUMO1-YPet FRET cleavage; inhibition, % at 10 µM; 360,000 tested, 0.21% active; AID 624204, 2012;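 active means inhibition at least 30% at 10 µM, raw YFP signal under a set limit, fluorescence ratio 0.5 to 1.5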;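 further: 0% = enzyme with DMSO and 100% = no enzyme wells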
# Target sequence (Q9P0U3 419-644 limits assumed): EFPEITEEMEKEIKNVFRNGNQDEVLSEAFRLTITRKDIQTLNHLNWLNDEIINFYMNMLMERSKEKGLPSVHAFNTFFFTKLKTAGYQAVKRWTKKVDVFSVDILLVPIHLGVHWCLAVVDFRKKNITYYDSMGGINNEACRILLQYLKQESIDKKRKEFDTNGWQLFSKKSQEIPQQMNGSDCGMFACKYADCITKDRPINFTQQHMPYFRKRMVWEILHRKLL
#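 Test system: recombinant human SENP1 catalytic domain, His6-tagged / Medium: pH 8 Tris buffer with EDTA, NaCl, BME, BSA, NP40, catalase / Also added: SUMO1 FRET substrate flanked by Cypet and Ypet, 25 nM / Times: 50 min reaction at room temperature / Signal: FRET, CFP and YFP emission / Control set: no-enzyme low control and enzyme-plus-DMSO high control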
# SENP8 block-2: SENP8 protease inhibitors, primary screen, biochemical, luminescence. 330,000 tested, 1.2% active. inhibition, % at 10 µM. Sentrin-specific protease 8 (Homo sapiens), Q96LD8. purified SENP8, Z-RLRGG-aminoluciferin cleavage; in the data active means inhibition above about 50%
# SENP6 block: SENP6 protease inhibitors, primary screen, biochemical, luminescence, uHTS; Recombinant SENP6 catalytic domain, aminoluciferin luminescence; AID 2599, 2010; 330,000 tested, 1.8% active; Sentrin-specific protease 6 (Homo sapiens), Q9GZR1; inhibition, % at 10 µM;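 active means inhibition above about 50% at the single tested dose, limit read from the data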;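 further: plate controls were DMSO wells with enzyme for no effect and DMSO wells lacking enzyme for full effect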
# SENP8 confirm: SENP8 protease inhibitors, retest, confirmation, biochemical, luminescence, single concentration; 6,200 tested, 40% active; Recombinant SENP8, Z-RLRGG-aminoluciferin luminescence, 60 min; AID 488912, 2010; shares compounds with SENP7 block; inhibition, % at 12.5 µM;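 active means mean inhibition across replicates above about 50%, limit read from the data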
# SENP6 conf: SENP6 protease inhibitors, confirmation, biochemical, luminescence, single concentration; shares compounds with SENP7 block; recombinant SENP6, Z-RLRGG-aminoluciferin luminescence; inhibition, % at 12.5 µM; 6,200 tested, 58% active; AID 488915, 2010
# SENP7 conf: SENP7 protease inhibitors, retest, confirmation, biochemical, luminescence, single concentration; shares compounds with SENP7 block; recombinant SENP7, Z-RLRGG-aminoluciferin luminescence, 40 min; inhibition, % at 12.5 µM; 6,200 tested, 69% active; AID 488917, 2010
# Casp3 SENP sel: caspase-3 protease inhibitors, confirmation, selectivity assay for SENP inhibitor project, biochemical, single concentration. inhibition, % at 12.5 µM. purified caspase-3, Z-DEVD-aminoluciferin luminescence, 60 min. 6,200 tested, 60% active. shares compounds with SENP7 block;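 active means mean inhibition above about 50%, limit read from the data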;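 further: plate controls were enzyme with DMSO for no effect and wells without caspase-3 for full effect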
# Target sequence (P42574 28-227 limits assumed): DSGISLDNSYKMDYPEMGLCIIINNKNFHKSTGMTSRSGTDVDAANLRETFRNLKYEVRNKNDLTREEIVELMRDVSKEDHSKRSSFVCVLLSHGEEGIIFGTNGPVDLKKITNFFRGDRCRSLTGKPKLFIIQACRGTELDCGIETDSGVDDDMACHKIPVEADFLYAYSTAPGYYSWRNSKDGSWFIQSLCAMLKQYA
# Luc interf: luminescence interference (SENP counter-screen) | AID 488919 | Pre-incubated SENP8/Z-RLRGG-aminoluciferin, luciferase luminescence interference | inhibition, % at 12.5 µM | shares compounds with SENP7 block | 6,200 tested, 39% active;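 active means mean inhibition above about 50% when retested at one dose, limit read from the data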;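 further: plate controls were DMSO wells with completed reaction for no effect and substrate without enzyme for full effect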
# An asterisk follows results filed as active; / = no result shown.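 How the source made its calls, unless noted: active means mean inhibition above about 50% in the one-dose retest (limit read from the data); inactive means the rest.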
SMILES,SENP8 block-1,SENP7 block,SENP1 FRET inh,SENP8 block-2,SENP6 block,SENP8 confirm,SENP6 conf,SENP7 conf,Casp3 SENP sel,Luc interf
O=C1NC(=S)S/C1=C\c1coc2ccc(O)cc2c1=O,18,4,1,60*,81*,7,69*,44,37,74*
Cc1csc(NC(=O)c2cn3ccccc3n2)n1,-5,85*,-1,70*,84*,65*,86*,97*,95*,16
COc1ccc(CNC(=O)[C@@H](C)NC(=O)C2CCN(C(=O)[C@@H](N)CCSC)CC2)cc1,-69,-9,2,-8,3,/,/,/,/,/
Nc1c([N+](=O)[O-])cc2c3c(cccc13)CC2,32,/,0,/,/,/,/,/,/,/
CCCc1nc(SCC(=O)N2CCc3ccccc3C2)c2ccccc2n1,18,98*,-3,-1,-26,10,11,10,6,3
Cc1cc(N/N=C/c2ccc3c(c2)OCO3)nc2ccccc12,-425,70*,-1,47,59*,28,68*,88*,35,43
CSc1ccc(/C=N/NC(=O)c2sccc2C)cc1,-158,100*,1,92*,94*,14,61*,101*,63*,-5
O=C(O)/C=C/c1cccc(NC(=O)c2ccccc2)c1,19,69*,1,48,72*,69*,66*,90*,91*,71*
O=C1NC(=Nc2ccccc2)S/C1=C/c1cccs1,10,32,-2,59*,17,27,46,20,39,23
O=C(Nc1ccccc1)Nc1ccc(F)cc1F,29,70*,1,44,67*,59*,56*,82*,67*,45
COc1ccc(/C=C/c2nc3ccccc3c(=O)o2)cc1,-329,78*,0,84*,90*,71*,71*,83*,63*,65*
c1ccc2c(c1)Cn1c-2nc2ccccc21,-1,91*,2,81*,92*,90*,88*,99*,95*,86*
N/C(=N\OC(=O)c1cccc(Br)c1)c1ccc(Br)cc1,32,8,2,-19,-23,/,/,/,/,/
O=C(Nc1ccc(NC(=O)c2ccco2)nc1)c1ccccn1,6,51*,1,24,54*,-6,36,74*,80*,32
CCNC(=O)Oc1ccc[nH]c1=O,16,14,1,13,51*,-3,0,-6,4,3
Cc1ccccc1Cn1cc(S(=O)(=O)c2ccc(C(C)C)cc2)c(=O)c2cc3c(cc21)OCO3,-89,3,2,-8,-10,/,/,/,/,/
CCOC(=O)c1c(CN(C)C)n(C)c2c(O)c(N=NC(N)=O)c3ccc(Br)cc3c12,79*,10,2,34,68*,16,40,28,8,1
O=S(=O)(c1ccc(N2CCOCC2)nc1)N(Cc1ccccn1)Cc1ccccn1,-17,-1,5,-3,-24,/,/,/,/,/
O=S1(=O)CCN(C2CC2)CC1,5,/,0,/,/,/,/,/,/,/
